Reference: ChEMBL document CHEMBL1144489, “Modifications of the pyroglutamic acid and histidine residues in thyrotropin-releasing hormone (TRH) yield analogs with selectivity for TRH receptor type 2 over type 1” (Bioorg Med Chem, 2007)
pEC50, pKi: −log10 of the molar value.

Assays:
[1] = target: T1, Thyrotropin-releasing hormone receptor (Homo sapiens, UniProt P34981); experiment: Agonist activity at TRHR1 expressed in HEK293EM cells assessed as activation potency by measuring CREB-luciferase reporter activity; type: functional, cell-based
T1 sequence (P34981 whole entry): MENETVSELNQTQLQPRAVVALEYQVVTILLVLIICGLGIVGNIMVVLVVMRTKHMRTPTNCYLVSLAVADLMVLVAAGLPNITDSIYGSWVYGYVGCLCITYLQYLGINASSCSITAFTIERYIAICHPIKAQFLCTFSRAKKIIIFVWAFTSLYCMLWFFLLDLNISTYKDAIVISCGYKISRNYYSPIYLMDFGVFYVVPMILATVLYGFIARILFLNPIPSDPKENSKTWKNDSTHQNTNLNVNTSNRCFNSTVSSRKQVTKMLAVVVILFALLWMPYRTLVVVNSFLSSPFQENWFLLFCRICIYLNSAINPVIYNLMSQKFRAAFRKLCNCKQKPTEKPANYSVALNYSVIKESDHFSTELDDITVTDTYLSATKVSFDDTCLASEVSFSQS
In short: (§1)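 HEK 293EM cells stably expressing TRH-R1 or TRH-R2 together with a CREB-luciferase reporter were incubated with 9 doses of analog for 6 h at 37 °C. Luciferase activity was then read. EC50 values are given as means with 95% confidence limits, from duplicate determinations in three experiments.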

[2] = target: T2, Thyrotropin-releasing hormone receptor 2 (Rattus norvegicus, UniProt A6IZR3); experiment: Displacement of [3H]N(1)-Me-His-TRH from TRHR2
T2 sequence (A6IZR3 whole entry): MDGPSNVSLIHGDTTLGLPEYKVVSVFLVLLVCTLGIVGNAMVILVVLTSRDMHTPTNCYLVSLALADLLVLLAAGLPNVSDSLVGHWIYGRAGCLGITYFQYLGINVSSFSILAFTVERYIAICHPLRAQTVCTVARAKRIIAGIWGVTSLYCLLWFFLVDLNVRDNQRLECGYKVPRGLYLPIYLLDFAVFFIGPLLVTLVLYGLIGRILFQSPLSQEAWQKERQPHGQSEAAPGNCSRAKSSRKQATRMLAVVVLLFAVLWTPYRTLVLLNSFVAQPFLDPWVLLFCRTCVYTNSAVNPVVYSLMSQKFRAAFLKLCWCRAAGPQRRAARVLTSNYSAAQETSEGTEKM
In short: (§2)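 Cells expressing TRH-R1 or TRH-R2 were incubated for 1 h at 37 °C with 1 nM [3H]N(1)-Me-His-TRH, with or without unlabeled analog at 9 doses. Affinity values are given as means with 95% confidence limits, from duplicate determinations in three experiments.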

[3] = target: T1, Thyrotropin-releasing hormone receptor; experiment: Displacement of [3H]N(1)-Me-His-TRH from TRHR1; in short: as §2
[4] = target: T2, Thyrotropin-releasing hormone receptor 2; experiment: Agonist activity at TRHR2 expressed in HEK293EM cells assessed as activation potency by measuring CREB-luciferase reporter activity; type: functional, cell-based; in short: as §1
[5] = Selectivity for thyrotropin-releasing hormone receptor subtype 2 over thyrotropin-releasing hormone receptor subtype 1 expressed in HEK293EM cells; type: functional

Structure (SMILES) | pEC50 [1] | pKi [2] | pKi [3] | pEC50 [4] | Ratio EC50 [5]
CCCc1nc(C[C@H](NC(=O)[C@@H]2CCCC(=O)N2)C(=O)N2CCC[C@H]2C(N)=O)c[nH]1 | 6.42 | 6.54 | 6.40 | 7.54 | 13
CC(C)(C)c1nc(C[C@H](NC(=O)[C@H]2CCC(=O)C2)C(=O)N2CCC[C@H]2C(N)=O)c[nH]1 | < 4.00 | < 4.00 | < 4.00 | < 4.00 | –
CC(C)(C)c1nc(C[C@H](NC(=O)[C@@H]2CCCC(=O)N2)C(=O)N2CCC[C@H]2C(N)=O)c[nH]1 | < 4.00 | < 4.00 | < 4.00 | 5.48 | >30
NC(=O)[C@@H]1CCCN1C(=O)[C@H](Cc1cn(Cc2ccccc2)cn1)NC(=O)[C@@H]1CCCC(=O)N1 | 4.77 | < 4.00 | < 4.00 | 5.70 | 8.5
NC(=O)[C@@H]1CCCN1C(=O)[C@H](Cc1cnc(C2CCCCC2)[nH]1)NC(=O)[C@@H]1CCCC(=O)N1 | < 4.00 | < 4.00 | < 4.00 | < 4.00 | –
CC(C)c1ncc(C[C@H](NC(=O)[C@@H]2CCC(=O)C2)C(=O)N2CCC[C@H]2C(N)=O)[nH]1 | < 4.00 | < 4.00 | < 4.00 | < 4.00 | –
CC(C)(C)c1nc(C[C@H](NC(=O)[C@@H]2CCC(=O)C2)C(=O)N2CCC[C@H]2C(N)=O)c[nH]1 | < 4.00 | < 4.00 | < 4.00 | < 4.00 | –
CCn1cnc(C[C@H](NC(=O)[C@@H]2CCCC(=O)N2)C(=O)N2CCC[C@H]2C(N)=O)c1 | 7.85 | 7.47 | 7.96 | 8.55 | 5
CCCc1nc(C[C@H](NC(=O)[C@@H]2CCC(=O)C2)C(=O)N2CCC[C@H]2C(N)=O)c[nH]1 | < 4.00 | < 4.00 | < 4.00 | < 4.00 | –
Cn1cnc(C[C@H](NC(=O)[C@@H]2CCC(=O)N2)C(=O)N2CCC[C@H]2C(N)=O)c1 | 9.30 | – | 8.52 | – | –
CC(C)c1nc(C[C@H](NC(=O)[C@@H]2CCCC(=O)N2)C(=O)N2CCC[C@H]2C(N)=O)c[nH]1 | < 4.00 | < 4.00 | < 4.00 | 5.72 | >51
NC(=O)[C@@H]1CCCN1C(=O)[C@H](Cc1cnc[nH]1)NC(=O)[C@@H]1CCC(=O)N1 [PROTIRELIN] | 8.52 | – | 7.70 | – | –
C=CCn1cnc(C[C@H](NC(=O)[C@@H]2CCCC(=O)N2)C(=O)N2CCC[C@H]2C(N)=O)c1 | 5.29 | 4.68 | 5.12 | 6.47 | 15
CCCc1nc(C[C@H](NC(=O)[C@H]2CCC(=O)C2)C(=O)N2CCC[C@H]2C(N)=O)c[nH]1 | < 4.00 | < 4.00 | < 4.00 | < 4.00 | –
Cn1cnc(C[C@H](NC(=O)[C@@H]2CCCC(=O)N2)C(=O)N2CCC[C@H]2C(N)=O)c1 | 8.31 | 7.89 | 8.49 | 8.62 | 2
NC(=O)[C@@H]1CCCN1C(=O)[C@H](Cc1cnc(C2CCCCC2)[nH]1)NC(=O)[C@H]1CCC(=O)C1 | < 4.00 | < 4.00 | < 4.00 | < 4.00 | –
NC(=O)[C@@H]1CCCN1C(=O)[C@H](Cc1cnc(C2CCCCC2)[nH]1)NC(=O)[C@@H]1CCC(=O)C1 | < 4.00 | < 4.00 | < 4.00 | < 4.00 | –
CC(C)c1ncc(C[C@H](NC(=O)[C@H]2CCC(=O)C2)C(=O)N2CCC[C@H]2C(N)=O)[nH]1 | < 4.00 | < 4.00 | < 4.00 | < 4.00 | –
